Assay outcomes (PubChem)
Shown are actives, neighbours in structure and some others; about 3.1% of the full set was active somewhere.
MBD2 inh = blocks human MBD2 binding to methylated DNA; TR-FRET, MBD2 binding to methylated oligonucleotide; inhibition, % at 4.4 µM; hit rate 0.31% among 370,000; in the data active = inhibition above about 13%
CSN deneddyl inh = CSN deneddylation inhibition. Purified CSN, SCF-Nedd8-OG deneddylation, fluorescence polarization. inhibition, % at 12.5 µM. hit rate 0.38% among 360,000. AID 651999;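 active = pattern-corrected inhibition above about 35%, with an unprinted fluorescence ratio check between 0.5 and 1.5, limit read from the data, passing the limit was not always enough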;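 note: 0% = enzyme with substrate and 100% = substrate without enzyme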
Target sequence (Q92905 whole entry, looked up, one chain of several): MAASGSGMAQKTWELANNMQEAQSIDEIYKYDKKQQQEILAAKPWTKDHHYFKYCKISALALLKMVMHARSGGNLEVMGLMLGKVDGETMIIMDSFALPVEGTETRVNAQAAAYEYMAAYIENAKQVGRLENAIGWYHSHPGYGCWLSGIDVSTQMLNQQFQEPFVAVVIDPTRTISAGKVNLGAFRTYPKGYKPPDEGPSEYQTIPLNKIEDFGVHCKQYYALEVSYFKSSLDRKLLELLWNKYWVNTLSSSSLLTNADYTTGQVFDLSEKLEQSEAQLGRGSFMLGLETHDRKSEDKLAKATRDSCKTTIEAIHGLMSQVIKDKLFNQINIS
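test system = HEK293T-derived human Csn5 enzyme | amount = 0.24 nM Csn5 enzyme, final concentration | medium = Tris/NaCl/DTT buffer, pH 7.5 | schedule = 90 min reaction at room temperature | signal = FP | evaluation = inhibition of Csn5 cleavage, % | compound dosing = single dose of 12.5 µM compound with 0.25% DMSO | probe or stimulus = 10 nM SCFSkp2-Nedd8OG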
UHRF1 binding = blocks human UHRF1 binding to methylated DNA; UHRF1 binding to methylated oligo, TR-FRET; inhibition, % at 4.4 µM; hit rate 0.75% among 370,000; AID 687016;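 note: UHRF1 SRA domain binding a hemimethylated CpG hairpin DNA probe; 0% = median of test compound wells and 100% = reference inhibitor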
LEDGF integ inh = blocks HIV-1 LEDGF/p75-dependent DNA integration | TR-FRET IN-LEDGF/p75 DNA integration, Eu/Cy5 | inhibition, % at 3.7 µM | hit rate 0.64% among 370,000 | AID 743269;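 active = inhibition above the screen-wide mean plus 3 SD, cut at about 13% in these data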;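 note: signal is the Cy5 over europium emission ratio at 671 and 618 nm; 0% = plate median of compound wells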
ATG4B inh = inhibitors of human ATG4B cysteine protease | ATG4B cleavage of LC3-PLA2, NBD-HPC fluorescence, 1 h | inhibition, % at 8.33 µM | hit rate 0.51% among 340,000 | AID 504462; in the data active = inhibition above about 40%
Target sequence (Q9Y4P1 whole entry, looked up): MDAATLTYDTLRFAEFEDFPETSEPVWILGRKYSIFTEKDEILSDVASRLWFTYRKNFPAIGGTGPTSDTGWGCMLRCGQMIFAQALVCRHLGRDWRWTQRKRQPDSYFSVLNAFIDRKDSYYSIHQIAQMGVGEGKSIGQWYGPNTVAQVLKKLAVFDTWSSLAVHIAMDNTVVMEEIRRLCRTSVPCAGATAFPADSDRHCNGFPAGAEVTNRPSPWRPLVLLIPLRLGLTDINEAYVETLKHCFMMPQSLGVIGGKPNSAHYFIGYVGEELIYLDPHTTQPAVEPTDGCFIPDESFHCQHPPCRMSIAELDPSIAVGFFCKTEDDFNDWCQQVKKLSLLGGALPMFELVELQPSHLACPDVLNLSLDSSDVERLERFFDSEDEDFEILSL
rCAG binder = r(CAG) repeat RNA binding; TO-PRO-1 dye displacement fluorescence; inhibition, % at 3 µM; hit rate 1.3% among 370,000;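 active = inhibition above the plate cutoff, the mean of all test compounds on that plate plus 3 SD, cut at about 35% in these data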;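 note: 0% = DMSO alone and 100% = 100 µM mitoxantrone as full dye displacement; higher means more dye released from RNA so lower well fluorescence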
rCAG binder conf = r(CAG) RNA repeat binding, confirmation; shares compounds with rCAG binder; AID 652065; inhibition, % at 3 µM; TO-PRO-1 dye displacement fluorescence; hit rate 70% among 4,300;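 active = inhibition above a per-plate cutoff, the mean inhibition of sample wells plus 3 SD, cut at about 35% in these data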;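 note: loss of TO-PRO-1 fluorescence as compound displaces dye from 1x1 AA loop RNA; 0% = DMSO only wells and 100% = 100 µM mitoxantrone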
DNA CAG counter = disrupts DNA CAG TO-PRO-1 complex, flagging rCAG hits; shares compounds with rCAG binder; d(CAG) DNA oligo TO-PRO-1 dye displacement, fluorescence; inhibition, % at 3 µM; hit rate 94% among 4,300; AID 652068;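 active = inhibition above its plate's cutoff, the mean test-well inhibition plus 3 SD, cut at about 4.8% in these data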;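 note: 0% = DNA dye mix with DMSO and 100% = 100 µM mitoxantrone; hits displace the dye from DNA and so lower well fluorescence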
CSN5 deneddyl = validation of inhibitors of human CSN-mediated cullin deneddylation; shares compounds with CSN deneddyl inh; Csn5 deneddylation of SCF-Nedd8OG, fluorescence polarization, 90 min; inhibition, % at 16.6 µM; hit rate 62% among 540; AID 720654; in the data active = inhibition above about 50%;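 note: 0% = DMSO with enzyme and 100% = no enzyme wells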
MMP2 cntr CSN = MMP-2 (human) inhibition, counter-screen for CSN hits. AID 720655. shares compounds with CSN deneddyl inh. recombinant MMP-2, FRET substrate fluorescence, 60 min. hit rate 33% among 540. inhibition, % at 16.6 µM;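 active = corrected plate-normalized z-score of 5 or more, or -5 or less, or inhibition of 15% or more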;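 note: plate controls were DMSO wells with enzyme for no effect and buffer wells lacking MMP-2 for full effect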
Thrombin cntr = counter-screen for CSN deneddylation inhibitors: bovine thrombin inhibition; inhibition, % at 16.6 µM; hit rate 49% among 540; shares compounds with CSN deneddyl inh; AID 720656; bovine thrombin cleavage of Ub4-pepOG, fluorescence polarization;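 active = inhibition at or above a set limit, with a fluorescence interference ratio between 0.5 and a set maximum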
UHRF1 ctr MBD2 = inhibits human UHRF1 binding to methylated oligonucleotide, MBD2 counter-screen; shares compounds with MBD2 inh; TR-FRET; inhibition, % at 4.4 µM; hit rate 25% among 1,000;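 note: UHRF1 SRA domain binding a labeled hemimethylated CpG hairpin DNA; 0% = vehicle only and 100% = reference inhibitor with vehicle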
MBD2 DBD conf = confirmation of human MBD2-DBD methylated oligonucleotide binding inhibitors. hit rate 26% among 1,000. TR-FRET MBD2-DBD binding to methylated oligonucleotide. inhibition, % at 4.4 µM. shares compounds with MBD2 inh; in the data active = inhibition above about 14%
* hit, by the source's call; nt = no result given. Cut-off read from the data, not from the text of the source, unless noted: active = inhibition above about 21%; inactive = the rest.

SMILES	MBD2 inh	CSN deneddyl inh	UHRF1 binding	LEDGF integ inh	ATG4B inh	rCAG binder	rCAG binder conf	DNA CAG counter	CSN5 deneddyl	MMP2 cntr CSN	Thrombin cntr	others
COC(=O)c1c(C)cc(O)cc1O	0	3	2	-2	-12	0	nt	nt	nt	nt	nt
Cc1ccc(/C=C2\SC(=S)N(CC3CCCO3)C2=O)o1 (stereo unspecified)	-2	74*	0	9	3	46*	40*	15*	103*	33*	34*
C=CCN1C(=O)[C@H](CC(=O)NCc2cccs2)[C@@]2(C(=O)OCC)CCCC=C12	-2	nt	2	-4	nt	2	nt	nt	nt	nt	nt
COc1ccc(/C=C2\C(=O)NC(=S)N2C(=O)c2ccc(C)cc2)cc1	0	48*	-1	-7	32	58*	76*	35*	-4	10	37*
COC(=O)[C@]12C[C@H](CC(=O)N3CCCCC3)C(=O)N(Cc3ccc4c(c3)OCO4)C1=C[C@H](C(C)C)O[C@@H]2C1CC1	0	nt	0	3	nt	1	nt	nt	nt	nt	nt
O=C1COc2ccc(C(=O)COC(=O)Cc3ccccc3F)cc2N1	-2	-1	4	3	5	0	nt	nt	nt	nt	nt
CCOC(=O)c1nn(-c2ccccc2)c(=O)c2c(N)scc12	-3	1	0	2	0	4	nt	nt	nt	nt	nt
Cc1ccc(-c2csc(NC(=O)/C=C/c3ccco3)c2C(=O)O)cc1	1	42*	31*	13	39	58*	36*	9.6*	67*	8	0
O=C(O)CSc1cc(C(=O)c2ccccc2O)cn2c(=O)c3c4c(sc3nc12)CCCC4	0	43*	1	0	5	47*	85*	61*	31	42*	-21
CC1CN(Cc2c(O)ccc3c(=O)c(-c4ccccc4)coc23)CC(C)O1 (stereo unspecified)	-2	0	-1	0	2	-1	nt	nt	nt	nt	nt
O=C(N/N=C\C=C\c1ccco1)c1cc(-c2ccc3ccccc3c2)n[nH]1	-2	43*	-3	6	-10	44*	34	20*	96*	11	-9
O=C(NCc1ccccc1)c1ccc2c(=O)[nH]c3c(C(=O)NCC4CCCO4)sc(=S)n3c2c1 (stereo unspecified)	1	7	-6	1	-3	50*	91*	66*	nt	nt	nt
CC1CCN(S(=O)(=O)c2ccc(C(=O)N3CCCCC3C(=O)O)cc2)CC1 (stereo unspecified)	6	0	2	-2	-5	1	nt	nt	nt	nt	nt
Cn1c(O)c(/C=N/NC(=O)c2cc3ccccc3cc2O)c2ccccc21	-3	40*	-2	-6	32	95*	90*	75*	75*	1	45*
CCCSc1nc(C)c(-c2csc(C(C#N)=C3CCCC3)n2)cc1C#N	16*	45*	17	2	-1	44*	38*	25*	nt	nt	nt	UHRF1 ctr MBD2=7;MBD2 DBD conf=6
S=C(NCc1ccc(Cl)cc1)OC1CCC12CCC(c1ccccc1)CC2 (stereo unspecified)	0	nt	4	-1	nt	8	nt	nt	nt	nt	nt
CCc1ccc(CNC(=O)C(=O)NCC2CCCO2)cc1 (stereo unspecified)	-6	12	-1	-2	-21	-3	nt	nt	nt	nt	nt
C[C@H]1[C@H](NC(=O)c2ccc(Cl)c(Cl)c2)CC[C@@]23CCCN2C(=O)CCC[C@@H]13	3	nt	13	-1	nt	nt	nt	nt	nt	nt	nt
Nn1c(SCC(=O)Nc2ccccc2-c2ccccc2)nnc1-c1n[nH]c2c1CCC2	-1	nt	2	2	nt	1	nt	nt	nt	nt	nt
O=C(NCc1cccc2ccccc12)C1CCCN(c2nc3ccccc3o2)C1 (stereo unspecified)	-1	nt	12	2	nt	3	nt	nt	nt	nt	nt
COc1cc(/C=C2\SC(=S)N(C(Cc3ccccc3)C(=O)O)C2=O)ccc1O (stereo unspecified)	-3	36*	-1	-8	6	45*	34	7.9*	56*	6	68*
O=C(COc1ccc(Cl)cc1Cl)Nc1ccc(C(=O)Nc2ccccc2C(=O)O)cc1	-2	52*	-4	0	-1	50*	86*	74*	75*	20*	6
O=[N+]([O-])c1ccc(N/N=C/C=C/c2ccco2)cc1	-12	56*	-4	10	-6	20	nt	nt	52*	-3	44*
COc1cc(-c2nnc(SCc3cc(=O)oc4cc(O)c(O)cc34)o2)cc(OC)c1OC	29*	47*	52*	78*	13	59*	64*	30*	nt	32*	34*
O=S1(=O)c2ccc(N3CC[C@@H](O)C3)cc2O[C@H]2CCN1C2	5	nt	0	-4	nt	8	nt	nt	nt	nt	nt
SMILES	MBD2 inh	CSN deneddyl inh	UHRF1 binding	LEDGF integ inh	ATG4B inh	rCAG binder	rCAG binder conf	DNA CAG counter	CSN5 deneddyl	MMP2 cntr CSN	Thrombin cntr	others
COc1cc(Cl)c(C)cc1NC(=O)CSc1sc2c(O)cc(=O)[nH]c2c1C#N	17*	22	33*	11	15	49*	55*	30*	nt	nt	nt	UHRF1 ctr MBD2=17;MBD2 DBD conf=6
CCOC(=O)[C@@H]1CSCCS(=O)(=O)N1Cc1ccccc1	0	nt	-3	-2	nt	1	nt	nt	nt	nt	nt
O=C(O)C(c1ccccc1)N1C(=O)/C(=C\c2ccc(-c3ccccc3Cl)o2)SC1=S (stereo unspecified)	-2	92*	4	6	27	45*	87*	63*	-58	5	94*
CN1C/C(=C/c2ccccc2)N2C(=O)C[C@@H](c3ccccc3)N=C12	-1	nt	0	2	nt	-2	nt	nt	nt	nt	nt
C=CCN(C(=O)[C@@H](CCCC)[C@@H](O)c1ccc(C(C)=O)cc1)c1ccccc1	-1	nt	-4	0	nt	-1	nt	nt	nt	nt	nt
O=C(CSc1n[nH]c(=O)[nH]c1=O)Nc1ccc2c(c1)C(=O)c1ccccc1C2=O	-6	48*	12	1	-5	40*	43*	17*	nt	69*	-9
